# Screening data: PubChem BioAssay, The Scripps Research Institute Molecular Screening Center
# Shown are actives, neighbours in structure and some others; about 1.5% of the full set was active somewhere.
# V1R ag counter = agonists of human V1a receptor, primary screen, counter-screen for OXTR agonist project, fluorescence, CHO-V1R cells | Fluo-8 calcium fluorescence, agonist mode; 0% DMSO, 100% 3 nM vasopressin | activation, % at 3 µM | actives 0.25% (n = 320,000) | AID 2797, 2010;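 active = activation above the mean activation of all tested compounds plus 3 SD, per screening run, cut at about 20% in these data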;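 also: signal is peak over basal fluorescence ratio across a 100 second FLIPR read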
# Target sequence (P37288 whole entry, looked up): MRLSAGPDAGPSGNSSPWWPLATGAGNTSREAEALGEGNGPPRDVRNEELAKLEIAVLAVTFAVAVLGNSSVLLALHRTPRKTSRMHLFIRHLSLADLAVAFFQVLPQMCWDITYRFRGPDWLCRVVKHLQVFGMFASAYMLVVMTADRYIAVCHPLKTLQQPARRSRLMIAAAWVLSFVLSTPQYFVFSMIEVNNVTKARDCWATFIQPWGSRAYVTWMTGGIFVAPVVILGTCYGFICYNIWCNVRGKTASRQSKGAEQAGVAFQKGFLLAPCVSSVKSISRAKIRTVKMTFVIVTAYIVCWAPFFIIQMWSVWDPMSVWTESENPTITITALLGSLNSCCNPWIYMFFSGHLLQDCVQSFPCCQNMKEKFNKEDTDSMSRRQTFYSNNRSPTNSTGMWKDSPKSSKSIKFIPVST
# OXTR potentiate = human OXTR potentiators, primary screen, fluorescence, CHO-OTR cells, Fluo-8 calcium. Oxytocin receptor (Homo sapiens), P30559. Fluo-8 calcium fluorescence, potentiator mode; 0% = oxytocin EC15, 100% = EC100. activation, % at 3 µM. actives 0.061% (n = 320,000). AID 2445, 2010;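 active = activation above that plate's cutoff, the mean activation of tested compounds plus 3 SD, cut at about 6.6% in these data, passing the limit was not always enough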;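 also: 100% uses oxytocin at 75 nM as the full agonist control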
#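 assay system = CHO-OTR cells, human receptor | schedule = compound 6 min at room temperature before oxytocin, 100 s read | detection = Fluo-8 intracellular calcium fluorescence, ex 470-495, em 515-575 nm | evaluation = normalized max/min fluorescence ratio, % activation | control set = EC15 oxytocin alone as 0%, 75 nM oxytocin (EC100) as 100%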
# CHRM4 PAM = human M4 muscarinic receptor positive allosteric modulators, primary screen, CHO-K1 cells, Fluo-8 calcium fluorescence; CHO-K1 hM4/Gqi5, ACh EC20; 0% = ACh EC20, 100% = maximal ACh; activation, % at 3 µM; actives 0.4% (n = 360,000); AID 624126, 2012;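 active = activation above its plate's cutoff, the mean activation of sample wells plus 3 SD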
# OXTR ag = human OXTR agonists, primary screen, fluorescence, CHO-OTR cells, Fluo-8 calcium; Oxytocin receptor (Homo sapiens), P30559; Fluo-8 calcium fluorescence; normalized: DMSO 0%, oxytocin 100%; activation, % at 3 µM; actives 0.32% (n = 320,000);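 active = activation above the mean of all tested compounds plus 3 SD, cutoff set per screening run, cut at about 20% in these data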;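 also: peak over basal fluorescence ratio from a 100 s FLIPR kinetic read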
# M4 ag = human M4 muscarinic receptor agonists, primary screen, CHO-K1 cells, Fluo-8 calcium fluorescence; Muscarinic acetylcholine receptor M4 (Homo sapiens), P08173; actives 0.14% (n = 360,000); CHO-K1 hM4/Gqi5; vehicle 0%, full acetylcholine response 100%; activation, % at 3 µM; AID 624127, 2012;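 active = activation above the run mean over all test wells plus 3 SD, cut at about 32% in these data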;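 also: peak over basal fluorescence ratio per well then scaled between controls; 0% = DMSO wells and 100% = acetylcholine at EC100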
# M4 antag = human M4 muscarinic receptor antagonists, primary screen, CHO cells, Fluo-8 calcium fluorescence; CHO-hM4 cells, ACh EC80; inhibition, % at 3 µM; actives 0.73% (n = 360,000);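 active = inhibition above its plate's cutoff, the mean inhibition of sample wells plus 3 SD, cut at about 27% in these data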;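 also: 0% = acetylcholine EC80 with DMSO and 100% = DMSO without agonist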
# Starred values were filed as active, the others as inactive; / = not tested or not shown.
SMILES,V1R ag counter,OXTR potentiate,CHRM4 PAM,OXTR ag,M4 ag,M4 antag
CC1CCC(NS(=O)(=O)c2ccc(N3CCCC3=O)cc2)CC1 (stereo unspecified),7,-15,-13,7,31,32*
CN1CCC(=C2c3ccccc3CCc3sccc32)CC1,2,-6,-17,5,5,99*
COc1cc(-c2noc(C)c2C(=O)NCCc2ccccc2)cc(OC)c1OC,0,-9,17,-1,3,-8
COC(=O)CCCCC(=O)OC,0,-1,6,0,2,3
CC(C)(C)S(=O)N1Cc2cc(C(=O)NCc3ccc4c(c3)OCO4)nc(-c3cccc(-c4ccccc4)c3)c2[C@@H]1CCO (stereo partly specified),/,/,-10,/,12,2
CCn1c(=O)c2cc(C(=O)NCCN3CCOCC3)sc2c2ccccc21,3,-5,-17,0,3,76*
COc1ccc(NC(=O)c2cc(=O)c3ccccc3o2)cc1Cl,0,-9,23*,0,6,18
CCCNC(=O)C12CCC(C)(c3nc4cc(C)c(C)cc4nc31)C2(C)C (stereo unspecified),-1,-1,23*,-3,-1,-26
O=C(Nc1ccccc1Cl)c1cc(S(=O)(=O)N2CCCC(C(=O)O)C2)ccc1F (stereo unspecified),0,-5,51*,-2,-1,-18
COc1ccc(CN(C(=O)CSc2nnc(-c3c[nH]c4ccccc34)o2)c2ccc(F)cc2)cc1OC,2,-15,-12,2,19,41*
CCN(CC)CC#Cc1ccc(C)cc1,0,0,-9,1,1,-1
Cc1ccc(S(=O)(=O)NNC(=O)C2CCN(Cc3ccccc3)CC2)cc1,0,1,-30,1,1,41*
CCOC(=O)c1sc(=NC(=O)c2ccc(S(=O)(=O)N(C)c3ccccc3)cc2)n(C)c1C,0,-9,27*,0,2,-1
COc1ccc(NC(=S)N(CCCN2CCC(C)CC2)Cc2cccs2)cc1,5,2,-5,2,3,-2
CC(=O)N1CCc2cc(NC(=O)C3(C)CCN3Cc3ccccc3OC(F)F)ccc21 (stereo unspecified),/,/,-6,/,11,-1
CC(C)CCNC(=O)NC(=O)COc1ncnc2sccc12,1,-1,15,1,0,-2
O=C(Cc1cccc(NC(=O)C2CCCN(C(=O)CCc3ccccc3)C2)c1)Nc1ccc(C(=O)N2CCCCC2)cc1 (stereo unspecified),/,/,4,/,1,-3
Cc1ccc(N(CC(=O)NC2CC3CCC2C3)S(C)(=O)=O)cc1C (stereo unspecified),-1,-15,27*,-1,0,2
O=C1CCCC(c2ccccc2)N1 (stereo unspecified),0,-4,2,1,1,-7
Cc1nc(Sc2ccccc2)c(C#N)c(C)c1[N+](=O)[O-],-1,-5,-1,-2,-2,4
Cc1nn(CC(=O)N2CCCC2)c(=O)c2nn(-c3ccccc3)c(C)c12,0,-6,1,0,1,-5
CCOc1ccc(NC(=S)NNC(=O)c2ccc(Br)cc2)cc1,1,-10,3,0,2,-10
Cc1ccc(C(=O)N2CCN(c3ccc([N+](=O)[O-])c(NCc4ccco4)c3)CC2)cc1,-1,-8,31*,-2,-2,-17
Cc1oc2nc(SCC(=O)N3CCCCC3)nc(N)c2c1C,1,3,20*,0,1,-8
O=C(Cc1ccc(NC(=O)C2CCCN(C(=O)C3CCCCC3)C2)cc1)Nc1cccc(C(=O)N2CCCC2)c1 (stereo unspecified),/,/,17*,/,-2,-1
SMILES,V1R ag counter,OXTR potentiate,CHRM4 PAM,OXTR ag,M4 ag,M4 antag
Oc1ccc(-c2cc(-c3ccc(O)cc3)nc(-c3ccccc3)n2)cc1,1,-8,34*,1,6,23
O=C(O)/C=C/c1ccccc1Oc1ccc(Cl)cc1Cl,2,-7,1,0,0,-4
CCOc1cc(/C=C2\COc3ccccc3C2=O)cc(Br)c1OCC(=O)N(C)C,3,-4,-11,0,20,29*
CCCC(C(=O)NCCC(C)C)N(Cc1ccccc1Cl)C(=O)c1snc(C(N)=O)c1N (stereo unspecified),-1,-7,-2,-2,1,-10
O=C(NCC(=O)N(CC1CCCO1)C(C(=O)NC1CCCC1)c1cccnc1)c1ccco1 (stereo unspecified),0,-9,17,0,1,5
C(=C\c1ccccc1)/CN1CCN(C(c2cc3ccccc3o2)c2nnnn2-c2ccc3c(c2)OCCO3)CC1 (stereo unspecified),/,/,-10,/,1,13
Cc1nn(C)cc1C(C(=O)NC1CCCCC1)N(C(=O)c1cnccn1)c1ccc(Oc2ccccc2)cc1 (stereo unspecified),0,-5,24*,0,2,-11
CCCN(C)C1CN(Cc2cn(Cc3cc(C)cc(C)c3)nn2)S(=O)(=O)C1 (stereo unspecified),/,/,5,/,1,-7
Oc1ccc(Cl)cc1C=Nc1ccccc1Br,2,-4,1,0,1,0
O=C(CNc1cccc(S(=O)(=O)N2CCCC2)c1)Nc1ccc(F)c(F)c1,8,-13,20*,9,14,-17
CC(c1nccs1)N(C)C(=O)c1ccc(OC2CCN(CCc3ccccc3)CC2)cc1 (stereo unspecified),0,-10,-16,2,2,31*
Cc1onc(-c2ccccc2)c1C(=O)N/N=C/c1cccs1,0,6,-2,1,1,-1
C[C@@H]1CN([C@H](C)CO)S(=O)(=O)c2ccc(C#Cc3ccccc3F)cc2O[C@H]1CN(C)C(=O)c1ccc2c(c1)OCO2,/,/,-9,/,16,18
Cc1onc(-c2c(F)cccc2Cl)c1C(=O)Nc1cc(S(=O)(=O)N2CCCCC2)ccc1O,/,/,-14,/,24,27*
CSCCC(NS(=O)(=O)c1ccccc1)C(=O)Nc1nccs1 (stereo unspecified),/,/,6,/,0,-15
Cc1ccc(N(CC(=O)NCc2ccc(F)cc2)S(=O)(=O)c2cccs2)cc1,-1,-3,-7,-2,8,6
CC(=O)c1ccc2c(c1)N(C)c1ccccc1S2,0,-7,5,-2,-1,8
Cc1nc2ccccc2c(=O)n1NC(=O)C1CCCCC1,0,-4,-6,-1,0,5
CC1(c2ccc([N+](=O)[O-])cc2)NC(=O)N(CC(=O)c2ccc3c(c2)OCO3)C1=O (stereo unspecified),23*,-20,-6,34*,33*,-7
